# Assay results collected from several papers.
# Each line is one published result; the experiments were not run side by side.
# Cell line: HepG2
# Read-out: cell growth or viability
Structure (SMILES),technique,concentration,time,measurement,value
Clc1ccccc1-c1nc2ccccc2[nH]1,MTT,,48 h,IC50,31.5 µM
COc1ccc(NC(=O)c2c(Nc3ccccc3)sc(C#N)c2NC(=O)CNc2ccc(Br)cc2)cc1,SRB,100 µM,48 h,viability,39.7%
COc1ccc(-c2nc3ccccc3[nH]2)cc1OC,MTT,,48 h,IC50,44.1 µM
CCOC(=O)c1ccc(N2C(N)=C(C#N)C3(C(=O)Nc4ccccc43)C(C#N)=C2O)cc1 (stereo not drawn),MTT,3.125 µM,24 h,viability,69.3%
COc1ccc(NC(=O)c2c(Nc3ccccc3)sc(C(=O)NN=Cc3ccccc3)c2NC(C)=O)cc1,SRB,1 nM,48 h,viability,99.3%
CCOC(=O)c1ccc(-n2c(C)cc(C)c(C#N)c2=O)cc1,MTT,6.25 µM,24 h,viability,90.3%
COc1ccc(NC(=O)c2c(Nc3ccccc3)sc(C#N)c2NC(=O)CNc2ccc(Cl)cc2)cc1,SRB,10 µM,48 h,viability,33.2%
CC(=O)Nc1cccc(-n2c(=O)n(C3CC3)c(=O)c3c(Nc4ccc(I)cc4F)n(C)c(=O)c(C)c32)c1,resazurin,6.25 nM,72 h,viability,68%
CCOC(=O)c1ccc(NC(=O)C2=C3C(=Nc4ccccc43)NC2=O)cc1,MTT,1.56 µM,24 h,viability,100%
COc1ccc(NC(=O)c2c(Nc3ccccc3)sc(C#N)c2NC(=O)CNc2ccccc2Cl)cc1,SRB,1 nM,48 h,viability,101%
Cc1ccc2nc(-c3ccc(F)cc3)[nH]c2c1,MTT,,48 h,IC50,80.4 µM
CCOC(=O)c1ccc(-n2c(-c3ccc(C)cc3)cc(-c3ccc(O)cc3)c(C#N)c2=O)cc1,MTT,6.25 µM,24 h,viability,67.9%
O=[N+]([O-])c1ccc(-c2nc3ccccc3[nH]2)cc1,MTT,,48 h,IC50,21 µM
CCOC(=O)c1ccc(-n2c(N)c(C#N)c(CC#N)c(C#N)c2=O)cc1,MTT,50 µM,24 h,viability,35.1%
COc1ccc(NC(=O)c2c(Nc3ccccc3)sc(C(=O)NN=Cc3ccc(OC)c(O)c3)c2NC(C)=O)cc1,SRB,1 nM,48 h,viability,100%
